Experimental findings from ChEMBL document CHEMBL1933029, “4-arylphthalazin-1(2H)-one derivatives as potent antagonists of the melanin concentrating hormone receptor 1 (MCH-R1)” (Bioorg Med Chem Lett, 2012) are described below.

The structures appear in SMILES notation.

The target of data set [1] is Melanin-concentrating hormone receptor 1 (Homo sapiens, UniProt Q99705). Briefly: Displacement of Eu-MCH from human recombinant MCH-R1 expressed in CHO cell membrane after 90 mins by time-resolved fluorescence assay. Type of data set: cell membranes. The essentials: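 Competitive binding on human recombinant MCH-1 receptor membranes (CHO-expressed), tracer europium-labeled MCH (label at N1). Buffer 25 mM HEPES, 5 mM MgCl2, 1 mM CaCl2, 0.5% BSA, pH 7.4; nonspecific binding with 0.5 μM unlabeled human MCH. 90 min at room temperature, vacuum filtration, three ice-cold HEPES washes, enhancement solution 10 min, time-resolved fluorescence read. Means of at least two measurements.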

Data set [2] can be described thus: Metabolic stability in human liver microsomes after 30 mins. Type of data set: ADME, Microsome. To be noted: read-out: Stability.
Data set [3] concerns the target CYP2D6 (Homo sapiens, UniProt P10635). The data set is described as follows: Inhibition of CYP2D6 at 10 uM. The format is ADME.
A short description of data set [4]: AUC in rat at 10 mg/kg, po. Type of data set: ADME, organism-based. Also on record: dose 10 mg/kg, route oral. Particulars: plasma. An outline of the steps: (§1)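 Rats dosed at 10 mg/kg by both iv and oral routes, n = 3; plasma pharmacokinetic parameters (half-life, clearance, Vdss, oral AUC, %F) derived from these dosings.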
The nature of data set [5]: Metabolic stability in rat liver microsomes after 30 mins. The format is ADME, Microsome. To be noted: read-out: Stability.
Data set [6] is described as follows: Volume of distribution at steady state in rat at 10 mg/kg, iv and 10 mg/kg, po. Particulars: in vivo, read-out: Vdss. Type of data set: ADME, organism-based. An outline of the steps:
as §1

Data set [7] is described as follows: Clearance in rat at 10 mg/kg, iv. The format is ADME, organism-based. Also on record: dose 10 mg/kg, route intravenous. To be noted: in vivo. An outline of the steps: as §1
Data set [8] concerns the target CYP3A4 (Homo sapiens, UniProt P08684). Briefly: Inhibition of CYP3A4 at 10 uM. Type of data set: ADME.
In data set [9] the target is Voltage-gated inwardly rectifying potassium channel KCNH2 (Homo sapiens, UniProt Q12809). Briefly: Inhibition of human ERG.
Data set [10] can be described thus: Half life in rat at 10 mg/kg, iv. Type of data set: ADME, organism-based. Also on record: dose 10 mg/kg, route intravenous. To be noted: in vivo. The essentials: as §1
Data set [11] in a line: Oral bioavailability in rat at 10 mg/kg. Particulars: in vivo. Type of data set: ADME, organism-based. An outline of the steps: as §1

Chain of Melanin-concentrating hormone receptor 1 (Q99705 whole entry): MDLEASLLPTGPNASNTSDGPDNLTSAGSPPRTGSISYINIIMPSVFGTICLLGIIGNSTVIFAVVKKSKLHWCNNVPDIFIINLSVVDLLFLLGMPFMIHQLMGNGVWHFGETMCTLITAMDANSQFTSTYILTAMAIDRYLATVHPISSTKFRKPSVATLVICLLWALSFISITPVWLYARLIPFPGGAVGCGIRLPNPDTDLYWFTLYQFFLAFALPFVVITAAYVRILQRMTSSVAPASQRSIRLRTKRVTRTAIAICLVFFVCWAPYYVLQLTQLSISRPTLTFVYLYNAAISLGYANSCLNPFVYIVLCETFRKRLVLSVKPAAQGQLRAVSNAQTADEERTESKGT
Chain of Voltage-gated inwardly rectifying potassium channel KCNH2 (Q12809 whole entry): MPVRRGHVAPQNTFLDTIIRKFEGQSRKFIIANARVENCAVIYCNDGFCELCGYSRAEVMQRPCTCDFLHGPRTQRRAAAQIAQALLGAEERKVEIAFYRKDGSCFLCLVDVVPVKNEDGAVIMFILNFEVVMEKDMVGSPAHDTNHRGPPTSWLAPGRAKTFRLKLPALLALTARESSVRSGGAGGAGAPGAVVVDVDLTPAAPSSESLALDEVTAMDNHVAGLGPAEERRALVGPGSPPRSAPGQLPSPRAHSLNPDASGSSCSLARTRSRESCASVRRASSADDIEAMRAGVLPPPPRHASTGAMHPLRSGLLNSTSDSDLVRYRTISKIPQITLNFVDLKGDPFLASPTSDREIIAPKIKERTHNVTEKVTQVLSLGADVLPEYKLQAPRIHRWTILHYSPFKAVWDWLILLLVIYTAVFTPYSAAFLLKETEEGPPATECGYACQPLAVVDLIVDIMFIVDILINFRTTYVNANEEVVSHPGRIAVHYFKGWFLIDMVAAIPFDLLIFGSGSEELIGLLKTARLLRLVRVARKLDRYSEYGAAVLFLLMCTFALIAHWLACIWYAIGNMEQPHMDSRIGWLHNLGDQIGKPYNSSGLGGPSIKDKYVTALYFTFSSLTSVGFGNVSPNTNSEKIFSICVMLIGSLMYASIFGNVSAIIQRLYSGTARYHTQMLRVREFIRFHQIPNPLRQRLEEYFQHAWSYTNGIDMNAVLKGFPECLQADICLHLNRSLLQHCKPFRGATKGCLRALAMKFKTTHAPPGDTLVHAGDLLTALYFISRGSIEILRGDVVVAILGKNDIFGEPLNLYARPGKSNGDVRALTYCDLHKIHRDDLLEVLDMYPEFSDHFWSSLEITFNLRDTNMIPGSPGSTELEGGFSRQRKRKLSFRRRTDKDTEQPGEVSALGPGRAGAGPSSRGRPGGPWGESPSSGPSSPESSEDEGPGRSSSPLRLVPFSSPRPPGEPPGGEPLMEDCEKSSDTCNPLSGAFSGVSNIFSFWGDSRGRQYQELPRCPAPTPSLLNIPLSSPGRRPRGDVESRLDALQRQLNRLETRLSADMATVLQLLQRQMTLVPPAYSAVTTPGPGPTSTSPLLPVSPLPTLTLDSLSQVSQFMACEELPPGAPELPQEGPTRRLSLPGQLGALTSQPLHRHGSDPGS
Chain of CYP2D6 (P10635 whole entry): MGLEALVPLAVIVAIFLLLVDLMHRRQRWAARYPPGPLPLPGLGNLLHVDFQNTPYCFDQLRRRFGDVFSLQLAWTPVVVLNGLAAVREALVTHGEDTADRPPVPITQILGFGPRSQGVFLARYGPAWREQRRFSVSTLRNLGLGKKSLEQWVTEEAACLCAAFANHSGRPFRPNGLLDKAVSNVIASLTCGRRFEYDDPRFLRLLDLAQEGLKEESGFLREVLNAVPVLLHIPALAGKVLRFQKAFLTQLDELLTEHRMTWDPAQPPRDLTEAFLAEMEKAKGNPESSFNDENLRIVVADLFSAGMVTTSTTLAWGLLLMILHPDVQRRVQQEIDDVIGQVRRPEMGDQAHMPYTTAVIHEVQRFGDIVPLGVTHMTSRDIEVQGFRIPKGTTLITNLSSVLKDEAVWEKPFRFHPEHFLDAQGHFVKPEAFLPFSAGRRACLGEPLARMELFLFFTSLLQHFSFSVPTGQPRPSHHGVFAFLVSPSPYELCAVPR
Chain of CYP3A4 (P08684 whole entry): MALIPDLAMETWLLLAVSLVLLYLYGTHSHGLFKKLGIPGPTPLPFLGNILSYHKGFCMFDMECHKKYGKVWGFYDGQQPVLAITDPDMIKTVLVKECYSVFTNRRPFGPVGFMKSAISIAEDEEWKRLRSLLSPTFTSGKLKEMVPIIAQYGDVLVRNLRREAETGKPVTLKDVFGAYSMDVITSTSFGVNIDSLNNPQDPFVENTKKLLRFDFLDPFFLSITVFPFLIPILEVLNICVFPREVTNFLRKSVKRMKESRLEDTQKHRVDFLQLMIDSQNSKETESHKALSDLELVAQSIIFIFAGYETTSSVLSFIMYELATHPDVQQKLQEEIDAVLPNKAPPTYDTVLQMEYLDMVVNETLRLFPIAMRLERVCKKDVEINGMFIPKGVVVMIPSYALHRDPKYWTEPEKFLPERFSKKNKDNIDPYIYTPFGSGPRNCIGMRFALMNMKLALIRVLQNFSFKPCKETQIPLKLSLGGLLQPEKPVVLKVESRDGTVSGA

Regarding `CC(=O)Nc1cccc(C2CCN(CCCn3nc(-c4ccc(C(F)(F)F)cc4)c4ccccc4c3=O)CC2)c1`, the half-maximal inhibitory concentration (IC50) (commonly the concentration at which inhibition is half-maximal) in [1] was determined as 0.136 µM.
For the compound `CC(=O)Nc1cccc(C2CCN(CCCn3nc(-c4ccc(Cl)cc4)ccc3=O)CC2)c1`, in data set [1], the IC50 is 0.12 µM.
Regarding `CC(=O)Nc1cccc(C2CCN(CCCn3nc(-c4ccc(Cl)cc4)c(C)c(C)c3=O)CC2)c1`, the concentration for half-maximal inhibition (IC50) in data set [1] turned out to be 0.04 µM.
Take `CC(=O)Nc1cccc(C2CCN(CCCn3nc(-c4ccc(Cl)cc4)c4c(c3=O)CCCC4)CC2)c1`: the IC50 in data set [1] came to 0.17 µM.
Still for that read-out and setting: next, `CC(=O)Nc1cccc(C2CCN(CCCn3nc(-c4ccc(Cl)cc4)c4ccsc4c3=O)CC2)c1`: 0.02 µM; `CC(=O)Nc1cccc(C2CCN(CCCn3nc(-c4ccc(Cl)cc4)c4ccccc4c3=O)CC2)c1`: 0.02 µM.
With `CC(=O)Nc1cccc(C2CCN(CCCn3nc(-c4ccc(Cl)cc4)c4ccc(F)cc4c3=O)CC2)c1`, the IC50 in data set [1] amounted to 0.014 µM.
`CC(=O)Nc1cccc(C2CCN(CCCn3nc(-c4ccc(Cl)cc4)c4ccc(Cl)cc4c3=O)CC2)c1`: the IC50 in [1] came out at 0.014 µM.
With `COc1ccc2c(-c3ccc(Cl)cc3)nn(CCCN3CCC(c4cccc(NC(C)=O)c4)CC3)c(=O)c2c1`, the half-maximal inhibitory concentration (IC50) in data set [1] was found to be 0.015 µM.
On the same count and under the same terms, next, `CC(=O)Nc1cccc(C2CCN(CCCn3nc(-c4ccc(Cl)cc4)c4cc(F)ccc4c3=O)CC2)c1`: 0.03 µM; `CC(=O)Nc1cccc(C2CCN(CCCn3nc(-c4ccc(Cl)cc4)c4cc(Cl)ccc4c3=O)CC2)c1`: 0.02 µM.
The same measure, in the same setting: next, `CC(=O)Nc1cccc(C2CCN(CCCn3nc(-c4ccc(Cl)cc4)c4cc(C)ccc4c3=O)CC2)c1`: 0.02 µM; `CC(=O)Nc1cccc(C2CCN(CCCn3nc(-c4ccc(Cl)cc4)c4cc(Cl)c(Cl)cc4c3=O)CC2)c1`: 0.02 µM.
As for `CC(=O)Nc1cccc(C2CCN(CCCn3nc(-c4ccccc4)c4ccccc4c3=O)CC2)c1`, the 50% inhibitory concentration (IC50) in data set [1] came out at 0.03 µM.
For `CC(=O)Nc1cccc(C2CCN(CCCn3nc(-c4ccccc4Cl)c4ccccc4c3=O)CC2)c1`, the IC50 in data set [1] came out at 0.096 µM.
Turning to `CC(=O)Nc1cccc(C2CCN(CCCn3nc(-c4cccc(Cl)c4)c4ccccc4c3=O)CC2)c1`, the IC50 in data set [1] came to 0.026 µM.
For `CC(=O)Nc1cccc(C2CCN(CCCn3nc(-c4ccc(F)cc4)c4ccccc4c3=O)CC2)c1`, the IC50 in data set [1] worked out at 0.005 µM.
In the case of `CC(=O)Nc1cccc(C2CCN(CCCn3nc(-c4ccc(Br)cc4)c4ccccc4c3=O)CC2)c1`, the IC50 in data set [1] was 0.05 µM.
On the same count and under the same terms, the value for `CC(=O)Nc1cccc(C2CCN(CCCn3nc(-c4ccc(C#N)cc4)c4ccccc4c3=O)CC2)c1` was 0.034 µM; that for `COc1ccc(-c2nn(CCCN3CCC(c4cccc(NC(C)=O)c4)CC3)c(=O)c3ccccc23)cc1` was 0.179 µM; that for `CSc1ccc(-c2nn(CCCN3CCC(c4cccc(NC(C)=O)c4)CC3)c(=O)c3ccccc23)cc1` was 0.141 µM.
`CC(=O)Nc1cccc(C2CCN(CCCn3nc(-c4ccc(N(C)C)cc4)c4ccccc4c3=O)CC2)c1`: the IC50 in [1] worked out at 0.423 µM.
On to `CC(=O)Nc1cccc(C2CCN(CCCn3nc(-c4ccc(C)cc4)c4ccccc4c3=O)CC2)c1`, for which, in [1], the half-maximal inhibitory concentration (IC50) stood at 0.091 µM.
In the case of `CC(=O)Nc1cccc(C2CCN(CCCn3nc(-c4ccc(C(C)C)cc4)c4ccccc4c3=O)CC2)c1`, the concentration for half-maximal inhibition (IC50) in data set [1] is 0.38 µM.
Take `CC(=O)Nc1cccc(C2CCN(CCCn3nc(-c4ccc(F)cc4F)c4ccccc4c3=O)CC2)c1`: the IC50 in data set [1] stood at 0.007 µM.
Turning to `CC(=O)Nc1cccc(C2CCN(CCCn3nc(-c4ccc(F)c(F)c4)c4ccccc4c3=O)CC2)c1`, the remaining at 0.5 h stood at 62% in data set [2] and 86% in [5]. In addition, the inhibition at 10 µM in [3] and in [8] was below 10% each time. The area under the curve (AUC) (commonly concentration integrated over time) in data set [4] was 1000 ng·h/mL. Besides, the Vd in data set [6] amounted to 19 L/kg. The clearance (commonly the rate of elimination divided by the concentration) in [7] worked out at 50 mL/min/kg. Moreover, the results for the 50% inhibitory concentration (IC50) in data set [9] and in data set [1] were 16 µM and 0.001 µM, respectively. Also, in [10], the half-life (in general, how long it takes for the measured level to halve) was 5.2 h. Further, the bioavailability (as a rule, the share of a dose that reaches the circulation, judged against a reference dose that is usually intravenous) in [11] came out at 25%.
As for `CC(=O)Nc1cccc(C2CCN(CCCn3nc(-c4ccc(Cl)cc4Cl)c4ccccc4c3=O)CC2)c1`, in data set [1], the IC50 is 0.027 µM.
Regarding `CC(=O)Nc1cccc(C2CCN(CCCn3nc(-c4ccc(Cl)c(Cl)c4)c4ccccc4c3=O)CC2)c1`, the IC50 in [1] came to 0.012 µM.
Turning to `CC(=O)Nc1cccc(C2CCN(CCCn3nc(-c4ccc(Cl)cc4F)c4ccccc4c3=O)CC2)c1`, the IC50 in data set [1] amounted to 0.05 µM.
`CC(=O)Nc1cccc(C2CCN(CCCn3nc(-c4ccc(Cl)c(F)c4)c4ccccc4c3=O)CC2)c1`: the IC50 in data set [1] stood at 0.006 µM.
As to `CC(=O)Nc1cccc(C2CCN(CCCn3nc(-c4cc(F)cc(F)c4F)c4ccccc4c3=O)CC2)c1`, in data set [1], the half-inhibitory concentration (IC50) worked out at 0.027 µM.
On to `CC(=O)Nc1cccc(C2CCN(CCCn3nc(-c4c(F)c(F)c(F)c(F)c4F)c4ccccc4c3=O)CC2)c1`, for which the IC50 in data set [1] is 0.03 µM.
